Source: PubChem (several laboratories)
An excerpt weighted towards active compounds, which were near 8.2% of everything screened.
M1 ag: agonists of M1 muscarinic receptor; CHO-M1 cells, Fluo-4 calcium fluorescence, agonist mode; hits give high values; B-score at 10 µM; hit rate 3% among 64,000;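 active = fluorescence rise, raw or as B-score row- and column-corrected plate score, outside the 99.7% band of its plate's samples, either direction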
RORa activator: activates the human nuclear receptor RORA. P35398. CHO-K1 Gal4-RORA LBD luciferase reporter, luminescence; percent increase over mock-subtracted basal signal. activation, % at 10 µM. hit rate 1.5% among 65,000. AID 560;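 active = activation above the mean of all tested compounds plus 3 SD, cut at about 49% in these data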;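 also: 0% = DMSO-treated RORA cells and 100% = added signal equal to DMSO minus mock-transfected cells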
HePTP inhibitor: human HePTP phosphatase inhibition. hit rate 0.64% among 110,000. P35236. AID 521. inhibition, % at 20 µM. recombinant HePTP phosphatase activity, OD absorbance; in the data active = inhibition above about 50%;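 also: plate controls were vehicle for no effect and reference inhibitor for full effect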
D1 mod: allosteric modulators of human D1 dopamine receptor; P21728; HEK293 D1, CRE-luciferase, dopamine EC30 potentiation; actives deviate in either direction; B-score at 10 µM; hit rate 5.9% among 58,000; AID 641;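 active = luminescence count or its row- and column-corrected plate score outside the 99.7% band of the plate's sample wells, on either side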
Target sequence (P21728 whole entry, looked up): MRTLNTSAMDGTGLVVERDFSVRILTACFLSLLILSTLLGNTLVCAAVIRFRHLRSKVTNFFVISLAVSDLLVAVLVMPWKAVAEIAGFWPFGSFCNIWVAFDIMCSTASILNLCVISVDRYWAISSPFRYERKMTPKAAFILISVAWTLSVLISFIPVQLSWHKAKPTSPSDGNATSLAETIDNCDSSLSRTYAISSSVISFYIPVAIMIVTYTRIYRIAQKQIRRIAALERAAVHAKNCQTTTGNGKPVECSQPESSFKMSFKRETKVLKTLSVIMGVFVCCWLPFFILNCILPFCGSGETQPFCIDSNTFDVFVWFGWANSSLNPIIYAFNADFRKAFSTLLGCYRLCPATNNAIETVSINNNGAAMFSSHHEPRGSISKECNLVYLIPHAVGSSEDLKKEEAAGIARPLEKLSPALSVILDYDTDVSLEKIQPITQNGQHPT
SF1 activator: activators of human nuclear receptor SF-1; Q13285; CHO-K1 Gal4-SF-1 LBD luciferase reporter; % increase over DMSO SF-1-specific signal; hit rate 1.9% among 65,000; activation, % at 10 µM;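 active = activation above the mean activation of all tested compounds plus 3 SD, cut at about 50% in these data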
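Material: Transient Gal4-SF-1 LBD reporter, CHO-K1 | Input: 4,000 cells/well | Dosing: One dose, 10 µM compound, 1% DMSO | Incubation: 20 h compound treatment, 37 °C | Detection: SteadyLite luciferase luminescence | Evaluation: Percent activation relative to DMSO median and mock-transfected background | Benchmarks: DMSO-treated SF-1-transfected cells as negative, DMSO-treated mock-transfected cells lacking SF-1 as background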
M1 antag: M1 muscarinic receptor (rat) antagonism. CHO-M1 cells, Fluo-4 calcium, ACh EC80 antagonist mode; hits give low values. hit rate 3.4% among 64,000. P08482. B-score at 10 µM;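 active = calcium fluorescence response, raw or row-and-column corrected B-score, differing from the plate sample mean either way at a set confidence level, mostly lower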
* = called active by the depositor; x = no result given.

SMILES	M1 ag	RORa activator	HePTP inhibitor	D1 mod	SF1 activator	M1 antag
COc1cccc(N2CCN(c3ncnc4c3[nH]c3ccc(F)cc34)CC2C)c1 (stereo not given)	7.8*	-95	12	-5.2*	-96	-6.1*
COc1ccc(Cn2c(C3CC3)nc3ccc(NC(=O)C4CC4)cc3c2=O)cc1	-0.25	48	-6	0.019	162*	0.34
CC(C)Nc1ncnc2c1cnn2-c1ccc(Cl)cc1	0.8	11	-4	-6.1*	14	-2.8
Cc1cc(C)cc(Nc2ncc3c(n2)CCCC3=O)c1	-0.14	15	11	-5*	9	0.36
Cc1cc(C)n(-c2nc3c(c(=O)[nH]c(=O)n3C)n2Cc2ccc(F)cc2)n1	0.42	-2	11	0.35	4	-1.8
Cn1c(NC(=O)CCc2ccccc2)cc(=O)n(C)c1=O	-1.5	60*	4	0.029	56*	0.65
COCCNC(=O)CN1CCOc2ccccc21	1.4	-7	-3	0.21	7	0.73
Cc1csc(NC(=O)c2ccco2)n1	-0.14	32	3	0.0071	16	0.42
CCCCOC(=O)Nc1ccc(N2CCCCC2)cc1	0.79	95*	6	-1.9	64*	0.29
O=C(Nc1ccc2nn(-c3ccccc3)nc2c1)c1cccnc1	-0.67	46	8	-1.1	61*	0.11
C=CCn1c(NC(C)c2cc(Cl)ccc2O)nc2ccccc21 (stereo not given)	-1.1	12	-4	-0.73	-10	-1.4
Cc1nnc(SCc2ccccc2Cl)n1CC1CCCO1 (stereo not given)	-1.5	-6	-8	-0.51	-7	0.69
COc1ccc(CCNC(=O)/C=C/c2ccc([N+](=O)[O-])cc2)cc1	x	x	75*	x	x	x
CCCc1cc(C(=O)NCc2ccc(OC)cc2)no1	-0.015	49*	4	-0.18	29	-0.047
O=C(CSc1nc2ccccc2[nH]1)N1CCN(c2ccc(F)cc2)CC1	0.4	3	13	-0.1	2	0.27
O=C(Nc1ccc(Cl)cc1)N1CC=CCC1	0.62	52*	7	-0.15	20	0.019
Cc1cnn(C(=S)NCCc2ccccc2)c1	-0.18	27	13	0.81	53*	-1.3
COc1ccccc1NC(=O)CN1CCN(CC(=O)Nc2ccc3c(c2)OCO3)CC1	-0.44	-19	11	0.19	7	0.27
Cc1noc(C)c1COC(=O)CCc1nc2ccccc2c(=O)[nH]1	0.49	-4	7	-0.23	2	0.83
O=C(NC1CCCCC1)c1cc(-c2ccco2)on1	-0.25	18	7	-0.76	58*	-0.44
c1ccc(CCCNc2ncnc3nc[nH]c23)cc1	1.7	-11	-5	-0.7	-1	-0.45
O=S(=O)(Nc1nc2ccccc2nc1NCc1ccco1)c1ccc(Cl)cc1	-0.37	3	7	-3.5*	17	-0.97
CCCCOC(=O)Nc1nc2ccc(OC)cc2s1	-0.36	52*	9	-0.7	23	0.23
CC(c1ccco1)N(C(=O)Nc1ccc(Cl)cc1)c1ccccn1 (stereo not given)	-0.7	-5	-11	-0.052	7	-0.57
CCOc1cc(N2CCOCC2)c(OCC)cc1NS(=O)(=O)c1ccc(Cl)s1	0.12	79*	6	-0.41	19	-1.1
SMILES	M1 ag	RORa activator	HePTP inhibitor	D1 mod	SF1 activator	M1 antag
Cc1cc(C)c(S(=O)(=O)NNc2ccccc2)c(C)c1	x	x	6	x	x	x
O=C(COc1ccc(Cl)cc1Br)NNC(=O)c1cccc(O)c1	x	x	9	x	x	x
O=C(O)c1ccc2oc(SCC(=O)N3CCCCC3)nc2c1	x	29	-1	-0.28	54*	x
CCOC(=O)c1c(-c2cccs2)csc1NC(=O)c1ccc(F)cc1	x	x	8	x	x	x
CCOC(=O)c1ccc(NCc2ccc(N(C)C)cc2)cc1	0.35	9	0	0.15	16	-0.067
COc1ccc(/C=N/OCC(=O)N=Nc2c(O)n(CN(C)C)c3ccc(Br)cc23)cc1	x	x	104*	x	x	x
O=C(O)c1cc(-c2cn[nH]c2-c2ccccc2)nc2ccc3ccccc3c12	x	x	5	x	x	x
Cc1cc(Br)cc(C)c1NC(=O)C(C)C	x	x	4	x	x	x
COc1cc(NC(=O)c2cc(-c3cc(C)ccc3C)nc3ccccc23)c(OC)cc1Cl	x	x	-3	x	x	x
CCOC(=O)C1CCN(C(=O)COc2ccc(C)cc2C)CC1	x	x	-10	x	x	x
